Assay results reported in ChEMBL document CHEMBL1143652, “Joys of molecules. 2. Endeavors in chemical biology and medicinal chemistry” (J Med Chem, 2005).
In brackets after ≈: the same amount, converted by molar mass.

Key:
[1] = target: Peptidyl-prolyl cis-trans isomerase FKBP1A (Homo sapiens, UniProt P62942); experiment: Inhibitory concentration against binding to FKBP12
[2] = target: Polyunsaturated fatty acid 5-lipoxygenase (Homo sapiens, UniProt P09917); experiment: Effective concentration required to inhibit 5-lipoxygenase by 50%
OVCAR-3 [3] = experiment: Cytotoxicity by measuring inhibitory concentration against ovcar-3 tumor cell line; Inactive; type: functional, cell-based, Homo sapiens
MCF7 [4] = experiment: Inhibitory concentration against MCF-7 human breast carcinoma cell line; Range is 2-5 nM; type: functional, cell-based
PC-3 [5] = experiment: Inhibitory concentration against PC-3 human prostate carcinoma cell line; Range is 2-5 nM; type: functional, cell-based
A549 [6] = experiment: Inhibitory concentration against A549 human lung carcinoma cell line; Range is 2-5 nM; type: functional, cell-based
A2780 [7] = experiment: Inhibitory concentration against A2780/AD10 cell line; Range is 2-5 nM; type: functional, cell-based; settings: Homo sapiens
1A9/ptx-10 [8] = experiment: Inhibitory concentration against 1A9/PTX10 cell line; Range is 2-5 nM; type: functional, cell-based; settings: Homo sapiens
1A9 [9] = experiment: Inhibitory concentration against 1A9 human ovarian carcinoma cell line; Range is 2-5 nM; type: functional, cell-based
OVCAR-3 [10] = experiment: Cytotoxicity by measuring inhibitory concentration against ovcar-3 tumor cell line; type: functional, cell-based, Homo sapiens; settings: Homo sapiens, OVCAR-3
OVCAR-3 [11] = experiment: Cytotoxicity by measuring inhibitory concentration against ovcar-3 tumor cell line; 10e-10; type: functional, cell-based; settings: Homo sapiens
1A9/ptx-10 [12] = experiment: Inhibitory concentration against 1A9/PTX10 cell line; Inactive upto 1 uM; type: functional, cell-based, Homo sapiens
A2780 [13] = experiment: Inhibitory concentration against A2780/AD10 cell line; Inactive upto 1 uM; type: functional, cell-based, Homo sapiens
MCF7 [14] = experiment: Inhibitory concentration against MCF-7 human breast carcinoma cell line; Inactive upto 1 uM; type: functional, cell-based
1A9 [15] = experiment: Inhibitory concentration against 1A9 human ovarian carcinoma cell line; Inactive upto 1 uM; type: functional, cell-based
A549 [16] = experiment: Inhibitory concentration against A549 human lung carcinoma cell line; Inactive upto 1 uM; type: functional, cell-based
PC-3 [17] = experiment: Inhibitory concentration against PC-3 human prostate carcinoma cell line; Inactive upto 1 uM; type: functional, cell-based
Gallus gallus = experiment: In vivo inhibition of angiogenesis in the chick chorioallantoic membrane (CAM) assay; type: functional
1A9 [18] = experiment: Inhibitory concentration against human ovarian 1A9 tumor cells; type: functional, cell-based
[19] = target: Tubulin beta-4B chain (Homo sapiens) (UniProt P68371); experiment: (§1) Tubulin polymerization at a concentration of 100 uM incubated for 90 minutes; type: functional
In short: (§2)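 Tubulin polymerization was read as percent polymerization, with test drug at 100 µM and a 90 min incubation.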

[20] = target: Tubulin beta-4B chain (Homo sapiens) (UniProt P68371); experiment: as §1; in short: as §2
MOLT-4 [21] = experiment: Inhibitory concentration against MOLT-4 human T-cells; 10e-11; type: functional, cell-based
MOLT-4 [22] = experiment: Inhibitory concentration against MOLT-4 human T-cells; type: functional, cell-based
[23] = target: T1, Integrin alpha-IIb/beta-3 (Homo sapiens, UniProt P05106+P08514); experiment: Inhibitory concentration against integrin alpha-2b beta3; type: protein-complex assay
[24] = target: T1, Integrin alpha-IIb/beta-3; experiment: Inhibitory concentration against alpha IIb beta-3 receptor; type: protein-complex assay
P388 [25] = experiment: Cytotoxicity against leukemia P-388 tumor cells; type: functional; settings: Mus musculus, read-out: ED50 (the source's name)
P388 [26] = experiment: Cytotoxicity against P-388 cancer cell line; type: functional, Homo sapiens; settings: Mus musculus, read-out: ED50 (the source's name)
A2780 [27] = experiment: Inhibitory concentration against A2780/AD10 cell line; Range is 10-15 nM; type: functional, cell-based; settings: Homo sapiens
1A9 [28] = experiment: Inhibitory concentration against 1A9 human ovarian carcinoma cell line; Range is 10-15 nM; type: functional, cell-based
MCF7 [29] = experiment: Inhibitory concentration against MCF-7 human breast carcinoma cell line; Range is 10-15 nM; type: functional, cell-based
A549 [30] = experiment: Inhibitory concentration against A549 human lung carcinoma cell line; Range is 10-15 nM; type: functional, cell-based
1A9/ptx-10 [31] = experiment: Inhibitory concentration against 1A9/PTX10 cell line; Range is 10-15 nM; type: functional, cell-based; settings: Homo sapiens
PC-3 [32] = experiment: Inhibitory concentration against PC-3 human prostate carcinoma cell line; Range is 10-15 nM; type: functional, cell-based
Bile acid receptor [33] = target: T2, Bile acid receptor (Homo sapiens, UniProt Q96RI1); experiment: Effective concentration towards farnesoid X receptor (FXR); Range is 5-10 uM
Bile acid receptor [34] = target: T2, Bile acid receptor; experiment: Effective concentration against farnesoid X receptor (FXR); range is 5-10 uM
[35] = Inhibitory concentration against LN229 cell proliferation; type: functional, cell-based; settings: Homo sapiens, LN-229
[36] = target: T3, Sodium channel alpha subunits; brain (Types I, II, III) (Homo sapiens, UniProt P35498+Q99250+Q9NY46); experiment: Inhibitory concentration against synaptosome using [3H]PbTx-3
[37] = target: T3, Sodium channel alpha subunits; brain (Types I, II, III); experiment: Inhibitory concentration against synaptosomes using [3H]PbTx-3; type: subcellular
[38] = target: T3, Sodium channel alpha subunits; brain (Types I, II, III)
[39] = target: T4, Peroxisome proliferator-activated receptor delta (Homo sapiens, UniProt Q03181); experiment: Effective concentration towards PPAR delta
[40] = target: T4, Peroxisome proliferator-activated receptor delta; experiment: Effective concentration against PPAR delta receptor

T3 sequence (Q99250 whole entry, looked up, other chains not shown): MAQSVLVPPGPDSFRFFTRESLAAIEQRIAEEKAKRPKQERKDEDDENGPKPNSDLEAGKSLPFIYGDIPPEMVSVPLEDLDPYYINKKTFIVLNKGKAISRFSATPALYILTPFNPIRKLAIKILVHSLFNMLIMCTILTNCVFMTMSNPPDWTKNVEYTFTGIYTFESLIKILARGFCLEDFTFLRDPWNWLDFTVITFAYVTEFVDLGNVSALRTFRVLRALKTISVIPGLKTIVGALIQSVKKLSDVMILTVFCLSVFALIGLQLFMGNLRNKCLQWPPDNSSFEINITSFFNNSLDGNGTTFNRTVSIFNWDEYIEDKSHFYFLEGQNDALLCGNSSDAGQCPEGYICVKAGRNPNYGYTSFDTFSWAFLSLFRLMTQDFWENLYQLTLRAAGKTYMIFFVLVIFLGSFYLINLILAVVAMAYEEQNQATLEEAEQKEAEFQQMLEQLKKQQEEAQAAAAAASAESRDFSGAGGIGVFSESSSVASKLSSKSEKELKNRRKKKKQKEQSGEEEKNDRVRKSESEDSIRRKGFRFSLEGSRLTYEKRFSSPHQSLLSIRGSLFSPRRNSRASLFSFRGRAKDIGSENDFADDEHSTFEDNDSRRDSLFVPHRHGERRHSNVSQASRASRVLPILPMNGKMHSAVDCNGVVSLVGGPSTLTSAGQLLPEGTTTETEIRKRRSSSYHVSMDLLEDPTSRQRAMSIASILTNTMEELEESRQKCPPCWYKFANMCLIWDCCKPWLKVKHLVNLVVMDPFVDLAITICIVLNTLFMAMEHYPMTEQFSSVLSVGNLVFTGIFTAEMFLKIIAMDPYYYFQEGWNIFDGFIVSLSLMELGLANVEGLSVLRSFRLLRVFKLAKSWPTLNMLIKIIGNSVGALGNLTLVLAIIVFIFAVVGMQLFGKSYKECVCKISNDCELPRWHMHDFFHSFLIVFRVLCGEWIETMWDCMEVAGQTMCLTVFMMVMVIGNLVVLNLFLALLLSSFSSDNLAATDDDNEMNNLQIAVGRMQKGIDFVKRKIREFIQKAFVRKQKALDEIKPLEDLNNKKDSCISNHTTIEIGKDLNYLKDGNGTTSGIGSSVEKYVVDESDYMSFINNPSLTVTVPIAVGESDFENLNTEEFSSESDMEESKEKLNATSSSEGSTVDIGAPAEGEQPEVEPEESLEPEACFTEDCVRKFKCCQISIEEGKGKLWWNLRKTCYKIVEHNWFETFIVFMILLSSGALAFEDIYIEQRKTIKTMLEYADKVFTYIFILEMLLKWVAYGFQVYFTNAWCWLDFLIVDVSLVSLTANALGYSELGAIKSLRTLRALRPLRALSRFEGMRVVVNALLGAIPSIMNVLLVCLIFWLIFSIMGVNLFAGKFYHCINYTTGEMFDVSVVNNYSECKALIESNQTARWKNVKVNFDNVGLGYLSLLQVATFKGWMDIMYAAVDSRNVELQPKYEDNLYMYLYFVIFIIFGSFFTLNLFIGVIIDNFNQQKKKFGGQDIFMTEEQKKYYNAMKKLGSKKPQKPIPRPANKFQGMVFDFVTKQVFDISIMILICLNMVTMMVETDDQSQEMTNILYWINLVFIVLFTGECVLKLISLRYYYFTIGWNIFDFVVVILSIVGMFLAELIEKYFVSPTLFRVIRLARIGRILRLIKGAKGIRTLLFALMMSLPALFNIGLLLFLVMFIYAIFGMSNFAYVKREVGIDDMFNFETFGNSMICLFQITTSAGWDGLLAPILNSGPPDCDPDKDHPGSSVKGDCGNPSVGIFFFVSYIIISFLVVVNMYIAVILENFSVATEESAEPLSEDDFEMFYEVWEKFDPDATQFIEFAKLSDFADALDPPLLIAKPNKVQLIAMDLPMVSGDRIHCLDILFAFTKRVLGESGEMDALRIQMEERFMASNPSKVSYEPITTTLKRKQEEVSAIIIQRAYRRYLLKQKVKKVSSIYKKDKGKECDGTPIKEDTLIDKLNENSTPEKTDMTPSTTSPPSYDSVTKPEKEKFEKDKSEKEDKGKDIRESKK
T3 sequence (Q9NY46 whole entry, looked up, other chains not shown): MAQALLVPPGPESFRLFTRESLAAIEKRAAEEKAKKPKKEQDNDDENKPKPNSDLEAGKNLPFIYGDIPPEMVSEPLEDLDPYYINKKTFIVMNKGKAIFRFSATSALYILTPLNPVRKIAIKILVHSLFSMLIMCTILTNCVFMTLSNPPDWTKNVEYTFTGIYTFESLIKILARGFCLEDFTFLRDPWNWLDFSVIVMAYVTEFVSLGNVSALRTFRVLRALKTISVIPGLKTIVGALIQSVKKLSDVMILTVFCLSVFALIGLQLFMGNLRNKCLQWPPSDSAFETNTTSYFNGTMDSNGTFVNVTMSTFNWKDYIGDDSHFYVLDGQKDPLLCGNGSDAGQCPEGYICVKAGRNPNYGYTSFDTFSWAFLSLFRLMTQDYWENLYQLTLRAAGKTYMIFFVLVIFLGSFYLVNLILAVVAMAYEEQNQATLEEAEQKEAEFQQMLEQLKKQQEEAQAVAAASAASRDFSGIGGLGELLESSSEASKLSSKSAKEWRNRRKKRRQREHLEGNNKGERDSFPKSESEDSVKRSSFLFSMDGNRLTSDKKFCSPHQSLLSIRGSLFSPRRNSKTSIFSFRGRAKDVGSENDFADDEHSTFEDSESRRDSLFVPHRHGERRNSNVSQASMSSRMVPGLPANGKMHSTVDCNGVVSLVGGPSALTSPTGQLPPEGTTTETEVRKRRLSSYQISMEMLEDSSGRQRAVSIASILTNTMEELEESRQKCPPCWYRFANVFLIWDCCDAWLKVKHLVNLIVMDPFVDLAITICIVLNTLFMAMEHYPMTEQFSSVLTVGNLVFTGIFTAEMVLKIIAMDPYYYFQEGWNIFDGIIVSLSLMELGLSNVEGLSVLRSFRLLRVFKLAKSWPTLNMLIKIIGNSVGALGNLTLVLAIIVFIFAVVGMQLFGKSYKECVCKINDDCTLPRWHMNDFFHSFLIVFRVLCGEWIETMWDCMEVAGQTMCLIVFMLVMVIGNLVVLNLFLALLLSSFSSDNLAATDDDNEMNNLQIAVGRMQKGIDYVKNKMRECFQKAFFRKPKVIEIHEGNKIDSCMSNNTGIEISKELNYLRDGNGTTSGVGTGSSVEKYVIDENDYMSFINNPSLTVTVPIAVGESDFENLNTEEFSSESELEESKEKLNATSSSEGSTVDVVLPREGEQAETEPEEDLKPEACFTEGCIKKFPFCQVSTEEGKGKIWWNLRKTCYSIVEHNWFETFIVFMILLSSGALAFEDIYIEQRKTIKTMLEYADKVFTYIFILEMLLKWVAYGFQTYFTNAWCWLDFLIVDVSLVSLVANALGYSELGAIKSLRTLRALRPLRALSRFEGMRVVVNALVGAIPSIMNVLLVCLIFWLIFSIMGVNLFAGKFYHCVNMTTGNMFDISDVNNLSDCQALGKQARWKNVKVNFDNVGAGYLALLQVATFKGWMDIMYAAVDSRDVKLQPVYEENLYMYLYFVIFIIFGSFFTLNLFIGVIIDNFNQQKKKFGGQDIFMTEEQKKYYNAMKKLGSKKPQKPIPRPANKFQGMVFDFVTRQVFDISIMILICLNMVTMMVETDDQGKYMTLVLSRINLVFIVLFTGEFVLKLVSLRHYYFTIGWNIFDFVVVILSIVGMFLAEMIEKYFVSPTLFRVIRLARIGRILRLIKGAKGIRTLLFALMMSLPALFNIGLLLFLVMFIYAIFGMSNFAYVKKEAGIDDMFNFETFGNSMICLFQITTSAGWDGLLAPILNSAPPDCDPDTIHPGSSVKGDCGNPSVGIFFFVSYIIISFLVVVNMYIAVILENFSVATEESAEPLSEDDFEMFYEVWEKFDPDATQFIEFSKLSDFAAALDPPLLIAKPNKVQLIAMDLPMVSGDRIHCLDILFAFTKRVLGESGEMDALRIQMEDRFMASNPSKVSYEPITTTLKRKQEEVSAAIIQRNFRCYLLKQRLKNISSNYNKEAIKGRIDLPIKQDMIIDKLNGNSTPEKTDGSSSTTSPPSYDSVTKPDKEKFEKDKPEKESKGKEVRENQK
T2 sequence (Q96RI1 whole entry): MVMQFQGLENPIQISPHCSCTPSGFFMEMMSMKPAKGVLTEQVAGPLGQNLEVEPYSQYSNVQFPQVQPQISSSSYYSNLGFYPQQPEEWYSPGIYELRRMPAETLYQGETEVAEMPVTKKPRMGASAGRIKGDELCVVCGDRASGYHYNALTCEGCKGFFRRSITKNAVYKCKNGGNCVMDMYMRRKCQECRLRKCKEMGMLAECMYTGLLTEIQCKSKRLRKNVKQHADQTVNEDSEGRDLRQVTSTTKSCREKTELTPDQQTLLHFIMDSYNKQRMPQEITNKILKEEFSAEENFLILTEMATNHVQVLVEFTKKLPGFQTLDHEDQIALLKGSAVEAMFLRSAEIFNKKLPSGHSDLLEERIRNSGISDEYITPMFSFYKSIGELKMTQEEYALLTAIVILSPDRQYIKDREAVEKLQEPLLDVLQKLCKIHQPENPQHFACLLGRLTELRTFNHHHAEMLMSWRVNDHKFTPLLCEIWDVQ
Chain of Tubulin beta-4B chain (Homo sapiens) (P68371 whole entry): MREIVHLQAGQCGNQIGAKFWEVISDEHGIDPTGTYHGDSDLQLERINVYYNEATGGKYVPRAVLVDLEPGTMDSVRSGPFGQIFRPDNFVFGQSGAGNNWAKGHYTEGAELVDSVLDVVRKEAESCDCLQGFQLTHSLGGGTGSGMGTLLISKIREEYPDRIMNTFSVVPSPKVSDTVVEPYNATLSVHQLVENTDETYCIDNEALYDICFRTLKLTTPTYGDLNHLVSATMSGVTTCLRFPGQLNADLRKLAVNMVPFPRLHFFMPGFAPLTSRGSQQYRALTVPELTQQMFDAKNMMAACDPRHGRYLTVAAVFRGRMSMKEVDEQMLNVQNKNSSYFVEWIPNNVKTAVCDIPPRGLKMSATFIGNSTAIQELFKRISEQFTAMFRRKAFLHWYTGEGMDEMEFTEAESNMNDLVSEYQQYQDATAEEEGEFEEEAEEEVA
Chain of Peptidyl-prolyl cis-trans isomerase FKBP1A (P62942 whole entry): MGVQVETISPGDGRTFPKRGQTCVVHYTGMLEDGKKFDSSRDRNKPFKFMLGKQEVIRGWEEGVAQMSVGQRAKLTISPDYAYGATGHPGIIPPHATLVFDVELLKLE

Work on `CO[C@H]1C[C@@H]2CC[C@@H](C)[C@@](O)(O2)C(=O)C(=O)N2CCCC[C@H]2C(=O)N[C@H](CCc2ccccc2)C(=O)NCC(=O)N(C)CC(=O)O[C@H]1C` yielded an IC50 [1] of 9.6 nM.
In the case of `O=C(O)CCC[C@H](O)\C=C/C=C/C=C/[C@H](O)C/C=C\CCCCC(F)(F)F`, the EC50 [2] is reported as 3 nM.
With `CC(=O)O[C@@H]1C2=C(C)[C@H](OC(=O)[C@H](O)[C@@H](NC(=O)c3ccccc3)c3ccccc3)C[C@@](O)([C@@H](OC(=O)c3ccccc3)c3ccccc3[C@H]1OC(C)=O)C2(C)C` the IC50 (OVCAR-3 [3]) was “Not Active”.
`[H][C@]12Nc3c4cccc3[C@]13C1=C(N=C(O1)[C@H](C(C)C)NC(=O)[C@@H](NC(=O)[C@@H](O)C(C)C)Cc1ccc(c3c1)O2)c1nc(Cl)c(o1)-c1c(Cl)[nH]c2cccc-4c12` [DIAZONAMIDE A] showed an IC50 (MCF7 [4]) of 5 nM, an IC50 (PC-3 [5]) of 5 nM and an IC50 (A549 [6]) of 5 nM. The IC50 (A2780 [7]) was 5 nM, the IC50 (1A9/ptx-10 [8]) was 5 nM and the IC50 (1A9 [9]) was 5 nM.
With `CC(=O)OC1C(=O)[C@@]2(C)[C@H]([C@H](OC(=O)c3ccsc3)[C@]3(O)C[C@H](OC(=O)[C@H](O)[C@@H](NC(=O)c4ccccc4)c4ccccc4)C(C)=C1C3(C)C)[C@]1(OC(C)=O)CO[C@@H]1C[C@@H]2O` (stereo not given in full) the IC50 (OVCAR-3 [10]) was 0.671 nM and the IC50 (OVCAR-3 [11]) was 0.67 nM.
In the case of `CC(C)[C@H](O)C(=O)N[C@H]1Cc2ccc(O)c(c2)[C@]2(C(=O)Nc3ccccc32)C2=C(CO)N=C(O2)[C@H](C(C)C)NC1=O`, the IC50 (1A9/ptx-10 [12]) is reported as “Inactive”, the IC50 (A2780 [13]) is reported as “Inactive” and the IC50 (MCF7 [14]) is reported as “Inactive”. For the same molecule, the IC50 (1A9 [15]) was “Inactive”, the IC50 (A549 [16]) was “Inactive” and the IC50 (PC-3 [17]) was “Inactive”.
`N=C(N)NCCOc1ccc(C(=O)NC[C@H](NS(=O)(=O)c2ccccc2)C(=O)O)cc1[N+](=O)[O-]` gave a Dose (Gallus gallus) of 30 ug/embryo.
For `CO[C@]12C=C[C@](C)(O1)[C@@H](OC(=O)/C=C/c1cn(C)cn1)C[C@H]1C(C)=CC[C@H](C(C)C)[C@H]1/C=C\2COC1OCC(O)C(O)C1OC(C)=O` (stereo not given in full), the IC50 (1A9 [18]) was 40 nM, the TP [19] was 54% and the TP [20] was 54%.
With `COC(=O)N/C(C)=C1/C(=C/COC(=O)c2ccc([N+](=O)[O-])cc2)[C@@](O)(CC=O)C#C/C=C\C#C[C@@H]1O` the IC50 (MOLT-4 [21]) was 0.044 nM and the IC50 (MOLT-4 [22]) was 0.044 nM.
With `N=C(N)N1CCN(c2ccc(C(=O)NC[C@H](NS(=O)(=O)c3c(O)ccc4ccccc34)C(=O)O)cc2[N+](=O)[O-])CC1` the IC50 [23] was 14 nM and the IC50 [24] was 14 nM.
For `CC(C)[C@@H]1NC(=O)[C@@H](NC(=O)OCc2ccccc2)Cc2ccc3c(c2)[C@]2(C4=C(C=O)N=C1O4)c1cccc(Br)c1N[C@@H]2O3`, the IC50 (1A9/ptx-10 [12]) was “Inactive”, the IC50 (A2780 [13]) was “Inactive” and the IC50 (MCF7 [14]) was “Inactive”. For the same molecule, the IC50 (1A9 [15]) was “Inactive”, the IC50 (A549 [16]) was “Inactive” and the IC50 (PC-3 [17]) was “Inactive”.
`CC(C)=CC[C@@H]1C(=O)C2=C(OC(C)(C)C=C2)C(=O)[C@@]12OC(=O)C1=C[C@]3(O)C[C@H]4C(C)(C)OC(CC=C(C)C)(C3=O)[C@]14O2` [LATERIFLORONE] gave an EC50 (P388 [25]) of 5.4 µg/mL (≈ 9.33 µM) and an EC50 (P388 [26]) of 5.4 µg/mL (≈ 9.33 µM).
`CC(C)[C@@H]1NC(=O)[C@@H](NC(=O)[C@H](O)C(C)C)Cc2ccc3c(c2)[C@]24C5=C(N=C1O5)c1nc(Cl)c(o1)-c1c(Cl)[nH]c5cccc(c15)-c1cccc2c1N[C@@H]4O3` showed an IC50 (A2780 [27]) of 15 nM, an IC50 (1A9 [28]) of 15 nM and an IC50 (MCF7 [29]) of 15 nM. The IC50 (A549 [30]) was 15 nM, the IC50 (1A9/ptx-10 [31]) was 15 nM and the IC50 (PC-3 [32]) was 15 nM.
Work on `COc1c(CN(C(=O)C2CC2)c2ccccc2)ccc2c1OC(C)(C)C=C2` yielded an EC50 (Bile acid receptor [33]) of 10000 nM and an EC50 (Bile acid receptor [34]) of 10000 nM.
`COc1c(C(C)n2cnc3ncccc32)ccc2c1C=CC(C)(C)O2` (stereo not given) gave an IC50 [35] of 26000 nM.
With `C=C(C=O)C[C@@H]1C[C@H](O)[C@]2(C)O[C@@H]3C[C@@H]4O[C@@H]5C[C@]6(C)O[C@]7(C)C(C)=CC(=O)O[C@H]7C[C@H]6O[C@@]5(C)C/C=C\[C@H]4O[C@H]3C[C@H]2O1` [TRUNCATED BREVETOXIN B] the IC50 [36] was > 10000 nM, the IC50 [37] was > 10000 nM and the Binding [38] was 18 nM.
Molecule `CC(C)N(Cc1cccc2c1OC(C)(C)C=C2)C(=O)c1ccc(-c2ccccc2)cc1` has an EC50 [39] of 1000 nM and an EC50 [40] of 1 nM.
Molecule `C=C(C=O)C[C@@H]1C[C@H](O)[C@]2(C)O[C@@H]3C[C@@H]4O[C@@H]5C[C@]6(C)O[C@]7(C)CC[C@@H]8O[C@@H]9C[C@]%10(C)O[C@@H]%11C(C)=CC(=O)O[C@H]%11C[C@H]%10O[C@H]9C[C@@H](C)[C@H]8O[C@H]7C[C@H]6O[C@@]5(C)C/C=C\[C@H]4O[C@H]3C[C@H]2O1` [BREVETOXIN B] has an IC50 [36] of 15.02 nM, an IC50 [37] of 15.02 nM and a Binding [38] of 18 nM.
